Assay outcomes: PubChem, NMMLSC
MEKK3 PB1 HTS: raises or lowers MEK5 binding to the human MEKK3 PB1 domain. AID 1529. binding response (% of control), % at 10 µM. 1.4% of 290,000 active. bead-based flow cytometry, Alexa488-MEK5 binding to MEKK3; actives lie on both sides; 0 = blocked by unlabeled MEK5, 100 = vehicle;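 active means binding response more than 3 SD above or below the average of its plate-row segment, actives on both sides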;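 further: Alexa488 bead fluorescence after subtracting the streptavidin-only scavenger bead signal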
Target sequence (Q99759 whole entry, looked up, the tested form may be a part): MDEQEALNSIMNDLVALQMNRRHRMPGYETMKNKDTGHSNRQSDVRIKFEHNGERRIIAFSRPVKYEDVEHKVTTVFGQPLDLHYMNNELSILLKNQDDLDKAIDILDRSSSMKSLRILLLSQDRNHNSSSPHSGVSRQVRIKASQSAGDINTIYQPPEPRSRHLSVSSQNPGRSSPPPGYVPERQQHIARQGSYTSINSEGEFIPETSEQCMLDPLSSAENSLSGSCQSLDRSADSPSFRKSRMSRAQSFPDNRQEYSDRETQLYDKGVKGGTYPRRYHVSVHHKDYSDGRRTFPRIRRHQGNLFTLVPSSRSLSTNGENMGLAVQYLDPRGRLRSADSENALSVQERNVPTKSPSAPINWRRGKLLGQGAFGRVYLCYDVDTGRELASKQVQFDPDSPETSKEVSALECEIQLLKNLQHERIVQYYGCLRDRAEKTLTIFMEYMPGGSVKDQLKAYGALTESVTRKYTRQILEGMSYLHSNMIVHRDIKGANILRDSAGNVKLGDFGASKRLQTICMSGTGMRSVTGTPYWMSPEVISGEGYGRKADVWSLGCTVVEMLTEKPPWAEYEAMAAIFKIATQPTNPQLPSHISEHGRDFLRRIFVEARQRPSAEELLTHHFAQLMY
MEKK2 mut-MEK5: signal of MEK5 binding to mutant human MEKK2 PB1 domain; bead flow cytometry, Alexa488-MEK5 binding to MEKK2 mutant; percent response, % at 10 µM; 0.35% of 290,000 active; in the data active means percent response above about 24%, passing the limit was not always enough
Arrestin-AP2 inh: inhibitors of human beta-arrestin and AP2 interaction; FITC-arrestin peptide / GST-AP2 beads, flow cytometry; AP2 beta2 appendage carries R879A mutation; inhibition, % at 10 µM; 0.31% of 340,000 active;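 active means inhibition above a set limit, near 3 SD of compounds lacking own fluorescence, cut at about 54% in these data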;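 further: plate controls were DMSO wells for no effect and 5 µM unlabelled arrestin peptide for full effect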
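System: GST-tagged AP2 beta2-adaptin appendage (R879A) on 4 µm glutathione beads / Reagent: FITC-arrestin peptide, 50 nM / Detection: HyperCyt-sampled flow cytometry, FL1 channel, ex 488/em 535 nm / Timing: 12 min plus 1 h, RT / Buffer or medium: PBS plus Tween 20 (0.05%) and BSA (0.1%)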
MEKK2wt PB1 HTS: raises or lowers MEK5 binding to wildtype human MEKK2 PB1 domain. AID 1531. binding response (% of control), % at 10 µM. 1.1% of 290,000 active. Q9Y2U5. bead flow cytometry, Alexa488-MEK5 binding to MEKK2 WT; actives lie on both sides; in the data active means binding response below about 67% or above about 130%
MEKK2wt confirm: raises or lowers MEK5 binding to wildtype human MEKK2, retest | shares compounds with MEKK3 PB1 HTS | bead flow cytometry, Alexa488-MEK5 binding to MEKK2 WT; actives lie on both sides | binding response (% of control), % at 10 µM | 2.4% of 5,900 active | AID 1892; in the data active means binding response below about 16% or above about 210%; inactive means in between
MEKK2mut confirm: signal of MEK5 binding to mutant human MEKK2, retest; shares compounds with MEKK3 PB1 HTS; bead flow cytometry, Alexa488-MEK5 binding to MEKK2 mutant; percent response, % at 10 µM; 2% of 5,900 active; in the data active means percent response mostly above about 71%, no sharp cut-off; inactive means mostly below about 38%;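 further: higher means compound restores mutant binding toward wildtype level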
MEKK3 confirm: MEKK3-MEK5 PB1 inhibition, single concentration confirmation | shares compounds with MEKK3 PB1 HTS | bead flow cytometry, Alexa488-MEK5 binding to MEKK3; active compounds read low | binding response (% of control), % at 10 µM | 1.8% of 5,900 active;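 active means binding response below 72% of control, or above a set upper limit, though filed actives all read lower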;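 further: 100% = DMSO only wells and 0% = binding blocked by excess unlabeled MEK5; lower values mean stronger disruption of MEK5 binding to MEKK3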
Active calls of the source: *; . = no result given; [ ] = dose if it differs, or a comment. Shown are actives, neighbours in structure and some others; about 2.3% of the full set was active somewhere.

SMILES	MEKK3 PB1 HTS	MEKK2 mut-MEK5	Arrestin-AP2 inh	MEKK2wt PB1 HTS	MEKK2wt confirm	MEKK2mut confirm	MEKK3 confirm
CC1=C(C#N)C(=O)NC(=O)/C1=C/c1ccc(-c2ccc(S(N)(=O)=O)cc2)o1	7.0*[inhibitor]	-13.0	-6.1	3.0*[inhibitor]	82.0	-12.0	88.0
COc1ccc(N2C(=O)c3cccc4cc(Br)cc(c34)C2=O)cc1	73.0*[inhibitor]	-18.0	5.3	91.0	96.0	-3.0	97.0
CCc1ccc(Nc2n[n+](-c3ccccc3)c(-c3ccc(N(CC)CC)cc3)s2)cc1	101.0	277.0*	-1.5	65.0*	164.0	50.0	94.0
Cc1ccc(S(=O)(=O)N2CCCCC2)cc1NC(=O)c1ccc(Cl)nc1	.	.	-1.1	.	.	.	.
COC(CNC(=O)CCc1c(C)nc2c(c(C)nn2-c2ccc(C)cc2)c1C)OC	108.0	6.0	4.7	108.0	.	.	.
C/C(=N/NC(=O)c1ccoc1C)c1ccc(N2CCOCC2)cc1	131.0*	1.0	8.1	104.0	100.0	-6.0	101.0
Cc1ccc(CN2CCN(CC(=O)NCCCN3CCN(c4ccc(F)cc4)CC3)C2=O)cc1	104.0	24.0*	1.5	136.0	133.0	7.0	103.0
COc1ccc(N2C(=O)C3ON(C4SC(=S)N(C)C4(C)C)C(c4ccc(Cl)cc4)C3C2=O)cc1 (configuration not stated)	151.0*	0.0	15.5	108.0	99.0	-2.0	98.0
CCOc1ccc(-c2cc(CCCC(=O)NCCc3ccccc3)no2)cc1	98.0	0.0	5.8	99.0	.	.	.
Cc1ccc(CNC(=O)Cn2c(=O)n(CC(=O)N3CCCCC3)c(=O)c3sccc32)cc1	101.0	-1.0	-12.7	103.0	.	.	.
Cc1cccc(NC(=O)/C(C#N)=C/c2ccc(Sc3ccccc3)o2)c1C	128.0*	-1.0	33.4	99.0	99.0	0.0	104.0
Cc1c(C(=O)Nc2ccc(Oc3ccccc3)cc2)sc2nc3n(c(=O)c12)CCC3	77.0*[inhibitor]	-10.0	2.0	87.0	99.0	-7.0	100.0
C[C@@H](NC(=O)c1cc2c([nH]c3ccccc32)c(-c2ccccc2)n1)C(=O)O	106.0	7.0	-12.2	102.0	.	.	.
CCN(CC)CCCNC(=O)c1cc2c(-c3ccc(Cl)cc3)nn(C)c2s1	122.0*	29.0*	-4.0	218.0*	154.0	26.0	104.0
CC(=O)c1cccc(N(C(=O)Cn2nnc3ccccc32)C(C(=O)NCc2ccccc2)c2ccccn2)c1 (configuration not stated)	130.0*	2.0	5.1	105.0	94.0	4.0	97.0
O=C(O)CCCC(=O)N1N=C(c2ccccc2)CC1c1ccc2nccnc2c1 (configuration not stated)	136.0*	2.0	10.7	106.0	99.0	2.0	99.0
CC(=O)Nc1ccc(S(=O)(=O)NCC(=O)OCC(=O)N2CCN(c3ccccc3)CC2)cc1	94.0	-3.0	5.0	96.0	.	.	.
CCC1C(=O)N=C(SCC(=O)Nc2ccc(S(N)(=O)=O)cc2)NC1=O (configuration not stated)	138.0*	1.0	3.5	122.0	100.0	-3.0	98.0
O=Cc1cn(CCOc2ccccc2F)c2ccccc12	103.0	3.0	-11.5	99.0	.	.	.
COc1ccc(/C=C2\Sc3ccc(C(=O)NC4CC4)cc3N(C)C2=O)cc1OC	102.0	-5.0	-3.5	99.0	.	.	.
Cc1nc(Nc2cnc(/C=C/c3cc(C(=O)Nc4cccc(C(F)(F)F)c4)ccc3C)cn2)cc(N2CCNCC2)n1	47.0*[inhibitor]	10.0	.	136.0	128.0	15.0	43.0*
CCOC(=O)c1cnc2c(ccc3ccccc32)c1NCCCN(C)C	111.0	9.0	5.7	151.0*	129.0	16.0	102.0
COc1ccc(C2=NN(C(=O)c3cccs3)C(c3ccccc3O)C2)cc1 (configuration not stated)	50.0*[inhibitor]	-15.0	3.7	48.0	90.0	-8.0	96.0
O=C(c1ccc(OCCN2CCCCC2)cc1)c1c(-c2ccc(O)cc2)sc2cc(O)ccc12	111.0	28.0*	5.7	201.0*	143.0	33.0	94.0
COc1cccc(OC)c1CC1SC(=O)NC1=O (configuration not stated)	104.0	-2.0	16.6	102.0	.	.	.
SMILES	MEKK3 PB1 HTS	MEKK2 mut-MEK5	Arrestin-AP2 inh	MEKK2wt PB1 HTS	MEKK2wt confirm	MEKK2mut confirm	MEKK3 confirm
Cc1c(CCOC(=O)C23CC4CC(CC(C4)C2)C3)sc[n+]1Cc1ccccc1	102.0	2.0	-1.6	112.0	.	.	.
Cc1ccc(NC(=O)c2ccc(NCCN)c([N+](=O)[O-])c2)cc1	103.0	-1.0	4.6	109.0	.	.	.
O=C(Nc1ccc(Cl)cc1)NC1CCCCC1	1.0*[inhibitor]	-9.0	3.2	-1.0*[inhibitor]	64.0	-9.0	95.0
CC(Sc1nnc(C2CC2)n1C1CC1)C(=O)Nc1cccc(S(=O)(=O)N2CCOCC2)c1 (configuration not stated)	.	.	-15.0	.	.	.	.
COCc1[nH][nH]c(=O)c1/C=N/N1CCOCC1	40.0*[inhibitor]	-17.0	0.6	56.0	104.0	5.0	107.0
Clc1ccc(-c2csc3ncnc(Cl)c23)cc1	130.0*	0.0	-21.4	104.0	104.0	8.0	104.0
COc1ccc(NC(=O)N2CCN(CCC#N)CC2)cc1	100.0	0.0	19.7	96.0	.	.	.
COc1ccc(NC(=O)COC(=O)CNS(=O)(=O)c2ccc(F)c(F)c2F)cc1OC	135.0*	0.0	-5.5	105.0	103.0	5.0	107.0
O=C(CC1C(=O)NCCN1CC1CCCCC1)NCc1ccc(Cl)cc1 (configuration not stated)	117.0	26.0	8.2	147.0*	118.0	12.0	106.0
O=C(OCc1c(-c2ccccc2)ncc2ccccc12)c1ccccc1C(F)(F)F	.	.	6.0	.	.	.	.
COc1cccc(/C=N/n2c(CO)nc3ccccc32)c1OC	71.0*[inhibitor]	-8.0	18.7	77.0	106.0	5.0	103.0
Cc1ccc(C)c(OCC(=O)Nc2ccc(S(=O)(=O)Nc3ccccn3)cc2)c1	134.0*	-1.0	2.8	102.0	108.0	4.0	105.0
COc1ccc(C=O)cc1COc1ccccc1F	92.0	-3.0	5.4	91.0	.	.	.
O=C(NC1CC1)C1CCCN1C(=O)NC1CCCCC1 (configuration not stated)	102.0	1.0	5.8	106.0	.	.	.
COc1ccc(NC(=O)Nc2nnc(-c3ccccc3SCc3ccccc3)s2)cc1	122.0*	6.0	1.2	106.0	90.0	1.0	99.0
CC(Nc1cc(N2CCNCC2)ccc1[N+](=O)[O-])c1ccccc1 (configuration not stated)	163.0*	4.0	11.6	132.0	129.0	28.0	106.0
Cc1cccc(OCC(=O)Nc2ccc(S(=O)(=O)Nc3ccccn3)cc2)c1	103.0	0.0	16.6	103.0	.	.	.
CCCCN(CC)CCCNC(=S)Nc1ccc2nc(N3CCN(C)CC3)cc(C)c2c1	97.0	15.0	-2.7	142.0*	142.0	21.0	108.0
Brc1ccccc1OCCOCCOc1cccc2cccnc12	96.0	-4.0	-6.0	95.0	.	.	.
